Measurements reported in ChEMBL document CHEMBL1142623, “Phytotoxic compounds from the new coprophilous fungus guanomyces polythrix” (J Nat Prod, 2000).
Calls of active or inactive are those of the source. The calls are words filed in the database; no cut-off is given here.

Tests used:
[1] = test system: Amaranthus hypochondriacus; assay: Phytotoxicity against Amaranthus hypochondriacus assessed as inhibition of radicle elongation; assay type: functional, organism-based
Outline: (§1)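 Seedling radicle growth assay at 28 °C. Pure compounds tested at 1, 10 and 100 µg mL-1, with 2,4-D as positive control. Results analysed by ANOVA (p < 0.05). IC50 calculated by Probit analysis from percent radicle growth inhibition.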

Echinochloa crus-galli = assay: Phytotoxicity against Echinochloa crusgalli assessed as inhibition of radicle elongation; assay type: functional, organism-based; outline: as §1
Calmodulin (Bos taurus) [2] = molecular target: Calmodulin (Bos taurus) (UniProt P62157); assay: Binding affinity to bovine brain calmodulin at 0.033 ug/mL after 1.5 hrs by electrophoretic mobility assay in presence of calcium chloride
Outline: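 Bovine brain calmodulin (2 µg samples) pretreated with isolates at 0.033 µg/mL plus 1 mM CaCl2 for 1.5 h at 30 °C. Mobility then compared against untreated calmodulin on 15% polyacrylamide SDS-PAGE. A parallel condition used EGTA in place of Ca2+.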

Calmodulin (Bos taurus) [3] = molecular target: Calmodulin (Bos taurus) (UniProt P62157); assay: Binding affinity to bovine brain calmodulin at 0.033 ug/mL after 1.5 hrs by electrophoretic mobility assay in presence of EGTA
Outline: (§2)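 Commercial spinach or bovine brain calmodulin, 2-µg samples, pretreated with compound for 1.5 h at 30 °C in presence of 1 mM CaCl2 or EGTA, then run on 15% polyacrylamide SDS-PAGE gels. Binding judged by shift in electrophoretic mobility relative to untreated calmodulin under the same condition (Ca2+ vs EGTA).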

[4] = molecular target: Calmodulin (Spinacia oleracea) (UniProt P04353); assay: Binding affinity to spinach calmodulin at 0.033 ug/mL after 1.5 hrs by electrophoretic mobility assay in presence of calcium chloride; outline: as §2
[5] = molecular target: Calmodulin (Spinacia oleracea) (UniProt P04353); assay: Binding affinity to spinach calmodulin at 0.033 ug/mL after 1.5 hrs by electrophoretic mobility assay presence of EGTA; outline: as §2

| SMILES | IC50 [1] [µM] | IC50 (Echinochloa crus-galli) [µM] | Activity (Calmodulin (Bos taurus) [2]) | Activity (Calmodulin (Bos taurus) [3]) | Activity [4] | Activity [5] |
| --- | --- | --- | --- | --- | --- | --- |
| COc1cc(OC)c2c(O)c3c(c(OC)c2c1)O[C@@H](C)CC3=O | 13 | 40 | Active | inactive | Active | Active |
| COc1cc(OC)c2c(O)c3c(=O)cc(C)oc3cc2c1 [RUBROFUSARIN B] | 13 | 87 | Active | inactive | Active | Active |
| Cc1cc(O)c2c(c1)C(=O)c1cc(O)cc(O)c1C2=O [EMODIN] | 130 | 20 | Active | inactive | Active | Active |
| CC1=C2C(=CO[C@H](C)[C@H]2C)C(O)=C(C(=O)O)C1=O [CITRININ] | 55 | 63 | Active | inactive | Active | Active |
| COc1cc(OC)c2c(O)c3c(cc2c1)O[C@@H](C)CC3=O | 23 | 87 | Active | inactive | Active | Active |
| COC(=O)c1ccc(O)cc1 [METHYLPARABEN] | 23 | 630 | Active | inactive | Active | Active |
| O=C(O)COc1ccc(Cl)cc1Cl [2,4-DICHLOROPHENOXYACETIC ACID] | 180 | 880 | – | – | – | – |
| COc1cc(OC)c2c(O)c3c(=O)c(C)c(C)oc3cc2c1 | 80 | 170 | Active | inactive | Active | Active |
| COc1cc(OC)c2c(O)c3c(c(OC)c2c1)O[C@@H](C)[C@H](C)C3=O | 65 | 61 | – | Active | Active | Active |
| COc1cc(OC)c2c(O)c3c(cc2c1)O[C@@H](C)[C@H](C)C3=O | 100 | 120 | Active | inactive | Active | Active |
